Reference: ChEMBL document CHEMBL4396915, “Synthesis of new thiazolyl-pyrazolyl-1,2,3-triazole derivatives as potential antimicrobial agents” (2019)
Values after ≈ are worked out from the molar mass of the structure shown. Active and inactive are the calls of the source. No cut-off for these calls is given here.

Legend:
[1] = tested on: Aspergillus niger; experiment: Antifungal activity against Aspergillus niger NCIM 504 assessed as inhibition of fungal growth incubated for 48 to 72 hrs by broth microdilution susceptibility method; assay type: functional
Procedure, shortened: (§1)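 Tube micro-dilution in Sabouraud liquid medium. Stocks were made in DMSO and serially diluted twofold in broth to final […]. Tubes inoculated with organisms grown in potato dextrose broth and held 48-72 h at 30 C. MIC is the lowest concentration with no growth. DMSO and uninoculated-media controls were included, in triplicate.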

[2] = tested on: Aspergillus niger; experiment: Inhibition of CYP51 in Aspergillus niger NCIM 504 cells assessed as ergosterol synthesis measured per gram wet weight at 31.5 ug/ml incubated for 72 hrs by spectrophotometric analysis (reference value: 0.0000290836%); set-up: scale not given: the % may be the effect or the level left
Procedure, shortened: (§2)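 A. niger inoculated into potato dextrose broth with compound, untreated control, shaken 72 h at 37 C. Cells centrifuged, washed and pellet wet weight taken. Saponified in 25% alcoholic KOH 1 h at 85 C, then sterols extracted into n-heptane. Extract diluted fivefold in ethanol and scanned at 240-300 nm. Ergosterol computed as % of wet weight from A281.5 and A230, in duplicate.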

[3] = tested on: Escherichia coli; experiment: Antibacterial activity against Escherichia coli NCIM 2574 assessed as zone of inhibition at 80 ug/well incubated for 24 to 48 hrs by agar well diffusion method; assay type: functional; conditions: for zone of inhibition at 80 µg/disc: read-out: IZ
Procedure, shortened: (§3)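 Strains from NCIM kept on nutrient agar slants at 4 C and grown overnight at 37 C in nutrient broth. 500 microlitres of 24-48 h culture swabbed onto nutrient agar. Compounds in DMSO loaded into 5 mm wells, with a DMSO vehicle plate and streptomycin reference. Incubated 24-48 h at 37 C. Zone of inhibition measured in mm and averaged over 4 replicates.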

[4] = tested on: Candida albicans; experiment: Antifungal activity against Candida albicans NCIM 3100 assessed as inhibition of fungal growth incubated for 48 to 72 hrs by broth microdilution susceptibility method; assay type: functional; procedure, shortened: as §1
[5] = tested on: Aspergillus niger; experiment: Inhibition of CYP51 in Aspergillus niger NCIM 504 cells assessed as decrease in ergosterol biosynthesis at 31.5 ug/ml incubated for 72 hrs by spectrophotometric analysis; procedure, shortened: as §2
[6] = tested on: Proteus mirabilis; experiment: Antibacterial activity against Proteus mirabilis NCIM 2388 assessed as zone of inhibition at 80 ug/well incubated for 24 to 48 hrs by agar well diffusion method; assay type: functional; procedure, shortened: as §3
[7] = tested on: Aspergillus niger; experiment: Antifungal activity against Aspergillus niger NCIM 504 assessed as zone of inhibition at 80 ug/well incubated for 48 to 72 hrs by agar well diffusion method; assay type: functional; conditions: for zone of inhibition at 80 µg/disc: read-out: IZ
Procedure, shortened: (§4)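 Fungi kept on potato dextrose agar slants and grown in potato dextrose broth. 500 microlitres of 48-72 h spore suspension swabbed onto Mueller Hinton agar. Compounds in DMSO loaded into 5 mm wells, with a DMSO vehicle plate and fluconazole/ravuconazole positive-control plate. Incubated 48-72 h at 30 C. Clear zone measured in mm, mean of five replicates.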

[8] = tested on: Staphylococcus epidermidis; experiment: Antibacterial activity against Staphylococcus albus NCIM 2178 assessed as zone of inhibition at 80 ug/well incubated for 24 to 48 hrs by agar well diffusion method; assay type: functional; conditions: read-out: IZ; procedure, shortened: as §3
[9] = tested on: Rhodotorula glutinis; experiment: Antifungal activity against Rhodotorula glutinis NCIM 3168 assessed as inhibition of fungal growth incubated for 48 to 72 hrs by broth microdilution susceptibility method; assay type: functional; procedure, shortened: as §1
[10] = tested on: Rhodotorula glutinis; experiment: Antifungal activity against Rhodotorula glutinis NCIM 3168 assessed as zone of inhibition at 80 ug/well incubated for 48 to 72 hrs by agar well diffusion method; assay type: functional; conditions: read-out: IZ; procedure, shortened: as §4
[11] = tested on: Candida albicans; experiment: Antifungal activity against Candida albicans NCIM 3100 assessed as zone of inhibition at 80 ug/well incubated for 48 to 72 hrs by agar well diffusion method; assay type: functional; conditions: read-out: IZ; procedure, shortened: as §4

MIC [1] [µg/mL]	Activity [2] [%]	MIC [4]	inhibition [5]	MIC [9] [µg/mL]	SMILES	zone of inhibition at 80 µg/disc [3] [mm]	inhibition zone (IZ) [6]	zone of inhibition at 80 µg/disc [7] [mm]	zone of inhibition at 80 µg/disc [8] [mm]	zone of inhibition at 80 µg/disc [10] [mm]	zone of inhibition at 80 µg/disc [11] [mm]	inhibition zone (IZ) [7]	inhibition zone (IZ) [3]
31.2 (≈ 59.7 µM)	0	inactive	Active	62.5 (≈ 119 µM)	Cc1ccc(-c2nc(C)c(-c3nn(-c4ccccc4)cc3-c3cn(Cc4ccc(Cl)cc4)nn3)s2)cc1	13.6	inactive	16	12	19	10	–	–
31.2 (≈ 62.2 µM)	0	62.5 µg/mL (≈ 124 µM)	Active	125 (≈ 249 µM)	Cc1ccc(Cn2cc(-c3cn(-c4ccccc4)nc3-c3sc(-c4ccc(C)cc4)nc3C)nn2)cc1	10.2	inactive	–	14.4	22.3	13	inactive	–
31.2 (≈ 63.4 µM)	0	125 µg/mL (≈ 254 µM)	Active	62.5 (≈ 127 µM)	Cc1nc(-c2ccc(F)cc2)sc1-c1nn(-c2ccccc2)cc1-c1cn(Cc2ccccc2)nn1	11.8	inactive	15.8	12.2	16	16.2	–	–
31.2 (≈ 61.7 µM)	0	inactive	Active	62.5 (≈ 123 µM)	Cc1ccc(Cn2cc(-c3cn(-c4ccccc4)nc3-c3sc(-c4ccc(F)cc4)nc3C)nn2)cc1	9.6	inactive	13	13.7	16.2	12.2	–	–
31.2 (≈ 61.2 µM)	0	125 µg/mL (≈ 245 µM)	Active	62.5 (≈ 122 µM)	Cc1nc(-c2ccc(F)cc2)sc1-c1nn(-c2ccccc2)cc1-c1cn(Cc2ccc(F)cc2)nn1	12.2	inactive	11	11.8	13.3	12.8	–	–
62.5 (≈ 113 µM)	–	125 µg/mL (≈ 226 µM)	–	62.5 (≈ 113 µM)	Cc1nc(-c2ccc(Br)cc2)sc1-c1nn(-c2ccccc2)cc1-c1cn(Cc2ccccc2)nn1	11.5	inactive	13.4	14.6	16.2	14.6	–	–
125 (≈ 254 µM)	–	125 µg/mL (≈ 254 µM)	–	125 (≈ 254 µM)	Cc1nc(-c2ccccc2)sc1-c1nn(-c2ccccc2)cc1-c1cn(Cc2ccc(F)cc2)nn1	11	inactive	16.4	10	14.6	15.8	–	–
125 (≈ 219 µM)	–	125 µg/mL (≈ 219 µM)	–	62.5 (≈ 109 µM)	Cc1nc(-c2ccc(F)cc2)sc1-c1nn(-c2ccccc2)cc1-c1cn(Cc2ccc(Br)cc2)nn1	–	inactive	16.8	11.4	16.5	14.4	–	inactive
125 (≈ 230 µM)	–	inactive	–	62.5 (≈ 115 µM)	Cc1nc(-c2ccc(Cl)cc2)sc1-c1nn(-c2ccccc2)cc1-c1cn(Cc2ccc(Cl)cc2)nn1	9.8	inactive	12.3	11.5	14	11.3	–	–
